This note sets out measurements from ChEMBL document CHEMBL1122491, “Synthesis and biological activity of 5-(trifluoromethyl)- and 5-(pentafluoroethyl)pyrimidine nucleoside analogues” (J Med Chem, 1983).

Data set [1] deals with L1210. Put plainly: In vitro percent inhibition of replication of L1210 cells at 100 uM concentration. Format: functional. To be noted: Mus musculus. The method, boiled down: (§1)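 Mouse L1210 and S-180 suspension cultures were kept in Fischer's medium + 10% horse serum at 37 °C, 5% CO2. Exponentially growing cells at 2 × 10⁴ cells/mL were given compound. The increase in cell number versus drug-free control was counted after 24, 48 and 72 h. ED50 came from dose-response curves of at least two independent experiments.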

In data set [2] the test system is Human alphaherpesvirus 1. Put plainly: In vitro percent inhibition of replication of HSV-1 cells at 100 uM concentration. Format: functional. The settings on record: Human alphaherpesvirus 1, HSV-1. The method, boiled down:
(§2)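 Confluent Vero monolayers in Dulbecco's medium + 10% fetal calf serum were infected with HSV-1 strain CL-101 at MOI 10. After 1 h adsorption at 37 °C, the inoculum was removed and the cells washed with PBS. Compound in serum-containing medium was added for 40 h at 37 °C. Virus released by one freeze-thaw was titred by plaque assay on Vero cells. Percent inhibition was pfu relative to drug-free cultures. ED50 came from dose-response curves of at least two independent experiments.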

Data set [3] is described as follows: In vitro percent inhibition of replication of S-180 cells at 100 uM concentration. The settings on record: Mus musculus. Type of data set: functional. The method, boiled down: as §1
Data set [4] concerns Human alphaherpesvirus 1. Put plainly: Concentration required to inhibit replication of HSV-1 cell by 50%. Type of data set: functional. To be noted: Human alphaherpesvirus 1, HSV-1; read-out: ED50 (the source's name). The method, boiled down: as §2
Data set [5] deals with Human alphaherpesvirus 1. Put plainly: In vitro percent inhibition of replication of HSV-1 cells at 40 uM concentration. Format: functional. The settings on record: Human alphaherpesvirus 1, HSV-1. The method, boiled down: as §2
In data set [6] the test system is Human alphaherpesvirus 1. Put plainly: In vitro percent inhibition of replication of HSV-1 cells at 80 uM concentration. To be noted: Human alphaherpesvirus 1, HSV-1. Type of data set: functional. The method, boiled down:
as §2

For data set [7], the system named is L1210. Put plainly: Concentration required to inhibit replication of L1210 cell by 50%. Type of data set: functional. To be noted: Mus musculus, read-out: ED50 (the source's name). The method, boiled down:
as §1

Data set [8] in a line: In vitro percent inhibition of replication of S-180 cells at 50 uM concentration. Type of data set: functional. To be noted: Mus musculus. The method, boiled down:
as §1

For data set [9], the system named is Human alphaherpesvirus 1. Put plainly: In vitro percent inhibition of replication of HSV-1 cells at 10 uM concentration. Format: functional. To be noted: Human alphaherpesvirus 1, HSV-1. In a few lines:
as §2

Data set [10] in a line: In vitro percent inhibition of replication of S-180 cells at 25 uM concentration. Format: functional. To be noted: Mus musculus. The method, boiled down:
as §1

For data set [11], the system named is Vero. Put plainly: In vitro percent inhibition of replication of vero cells at 25 uM concentration. Format: functional. To be noted: Chlorocebus sabaeus. The method, boiled down:
(§3)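 Uninfected Vero cells were seeded at 0.1 confluency in Dulbecco's medium + 10% fetal calf serum and grown 1 day at 37 °C, 5% CO2. Compound was then added in growth medium. Cells were detached with 0.125% trypsin/0.02% EDTA for 15 min at 37 °C, dispersed by pipetting, stained with Trypan blue and counted by hemocytometer. ED50 came from dose-response curves of at least two independent experiments.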

Data set [12] can be described thus: Therapeutic index was determined as the ratio fo ED50(vero)/ ED50(HSV-1). To be noted: monkey, Vero cells. The method, boiled down: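 Ratio of ED50 for uninfected Vero cell replication (cell counts after compound exposure) to ED50 for HSV-1 yield in Vero cells (plaque titration after 40 h infection at MOI 10). Both ED50 values were estimated from dose-response curves of at least two independent experiments.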

The test system of data set [13] is Vero. Put plainly: In vitro percent inhibition of replication of vero cells at 5 uM concentration. Format: functional. The settings on record: Chlorocebus sabaeus. In a few lines:
as §3

The subject of data set [14] is Vero. Put plainly: In vitro percent inhibition of replication of vero cells at 100 uM concentration. Type of data set: functional. To be noted: Chlorocebus sabaeus. In a few lines:
as §3

Data set [15] concerns Vero. Put plainly: In vitro percent inhibition of replication of vero cells at 50 uM concentration. Type of data set: functional. The settings on record: Chlorocebus sabaeus. The method, boiled down: as §3
Data set [16] relates to Human alphaherpesvirus 1. Put plainly: In vitro percent inhibition of replication of HSV-1 cells at 20 uM concentration. Type of data set: functional. To be noted: Human alphaherpesvirus 1, HSV-1. In a few lines: as §2
Data set [17] has as its system Vero. Put plainly: Concentration required to inhibit replication of vero cell by 50%. Format: functional. The settings on record: Chlorocebus sabaeus, read-out: ED50 (the source's name). In a few lines:
as §3

Data set [18] deals with L1210. Put plainly: In vitro percent inhibition of replication of L1210 cells at 25 uM concentration. Format: functional. The settings on record: Mus musculus. The method, boiled down:
as §1

Data set [19] has as its system Human alphaherpesvirus 1. Put plainly: In vitro percent inhibition of replication of HSV-1 cells at 5 uM concentration. Type of data set: functional. To be noted: Human alphaherpesvirus 1, HSV-1. In a few lines:
as §2

Data set [20] can be described thus: Concentration required to inhibit replication of S-180 cell by 50%. Format: functional. The settings on record: Mus musculus, read-out: ED50 (the source's name). In a few lines:
as §1

Data set [21] concerns L1210. Put plainly: In vitro percent inhibition of replication of L1210 cells at 50 uM concentration. Type of data set: functional. The settings on record: Mus musculus. In a few lines: as §1
Data set [22] has as its system Human alphaherpesvirus 1. Put plainly: In vitro percent inhibition of replication of HSV-1 cells at 1.25 uM concentration. Type of data set: functional. To be noted: Human alphaherpesvirus 1, HSV-1. In a few lines: as §2
Data set [23] can be described thus: In vitro percent inhibition of replication of S-180 cells at 12.5 uM concentration. To be noted: Mus musculus. Format: functional. The method, boiled down: as §1
For data set [24], the system named is Human alphaherpesvirus 1. Put plainly: In vitro percent inhibition of replication of HSV-1 cells at 12.5 uM concentration. Type of data set: functional. To be noted: Human alphaherpesvirus 1, HSV-1. The method, boiled down: as §2
Data set [25] deals with L1210. Put plainly: In vitro percent inhibition of replication of L1210 cells at 12.5 uM concentration. Format: functional. To be noted: Mus musculus. In a few lines: as §1
Data set [26] concerns Vero. Put plainly: In vitro percent inhibition of replication of vero cells at 400 uM concentration. Type of data set: functional. To be noted: Chlorocebus sabaeus. The method, boiled down:
as §3

Data set [27] concerns Human alphaherpesvirus 1. Put plainly: In vitro percent inhibition of replication of HSV-1 cells at 50 uM concentration. Type of data set: functional. To be noted: Human alphaherpesvirus 1, HSV-1. The method, boiled down:
as §2

The test system of data set [28] is L1210. Put plainly: In vitro percent inhibition of replication of L1210 cells at 200 uM concentration. To be noted: Mus musculus. Type of data set: functional. In a few lines: as §1
The subject of data set [29] is L1210. Put plainly: In vitro percent inhibition of replication of L1210 cells at 400 uM concentration. Type of data set: functional. To be noted: Mus musculus. The method, boiled down:
as §1

A short description of data set [30]: In vitro percent inhibition of replication of S-180 cells at 200 uM concentration. Type of data set: functional. The settings on record: Mus musculus. In a few lines: as §1
Data set [31] concerns Vero. Put plainly: In vitro percent inhibition of replication of vero cells at 200 uM concentration. Type of data set: functional. To be noted: Chlorocebus sabaeus. The method, boiled down:
as §3

Data set [32] has as its system Vero. Put plainly: In vitro percent inhibition of replication of vero cells at 10 uM concentration. Format: functional. The settings on record: Chlorocebus sabaeus. In a few lines: as §3
Data set [33] concerns Vero. Put plainly: In vitro percent inhibition of replication of vero cells at 1 uM concentration. To be noted: Chlorocebus sabaeus. Type of data set: functional. In a few lines: as §3
Data set [34] can be described thus: In vitro percent inhibition of replication of S-180 cells at 0.1 uM concentration. Type of data set: functional. The settings on record: Mus musculus. The method, boiled down:
as §1

As for `O=c1[nH]c(=O)n(C2C[C@@H](O)[C@@H](CO)O2)cc1C(F)(F)C(F)(F)F` (stereo partly drawn), the inhibition at 100 µM with L1210 [1] amounted to 17%; with Human alphaherpesvirus 1 [2] it was 15%; in data set [3] it was 28%. The EC50 with Human alphaherpesvirus 1 [4] was above 400 µM.

The molecule `CC(=O)OC[C@H]1OC(n2cc(C(F)(F)F)c(=O)[nH]c2=O)[C@H](OC(C)=O)[C@H]1OC(C)=O` (stereo partly drawn) showed an inhibition at 40 µM with Human alphaherpesvirus 1 [5] of 97%. For the same molecule, the inhibition at 80 µM in the data set with Human alphaherpesvirus 1 [6] is 98%. The EC50 amounted to 45 µM in the data set with L1210 [7], 45 µM with Vero [17], 25 µM in [20] and 7 µM with Human alphaherpesvirus 1 [4]. Moreover, the inhibition at 50 µM in data set [8] turned out to be 60%; in the data set on Vero [15], 57%; in the data set on L1210 [21], 58%. This molecule also returned an inhibition at 10 µM in the data set with Human alphaherpesvirus 1 [9] of 61%. Moreover, the inhibition at 25 µM in [10] came out at 47%; in the data set on Vero [11], 8%; with L1210 [18], 13%. Further, in [12], the selectivity ratio is 6.4. For the same molecule, the inhibition at 100 µM is 95% with L1210 [1], 100% in the data set on Vero [14] and 95% in data set [3]. For the same molecule, the inhibition at 5 µM with Vero [13] turned out to be 0%; in the data set with Human alphaherpesvirus 1 [19] it was 17%. In the data set with Human alphaherpesvirus 1 [16], this molecule registered an inhibition at 20 µM of 92%.

Turning to `CC(=O)OC[C@H]1OC(n2cc(C(F)(F)C(F)(F)F)c(=O)[nH]c2=O)C[C@H]1OC(C)=O` (stereo partly drawn), in the data set on Human alphaherpesvirus 1 [22], the inhibition at 1.25 µM turned out to be 26%. Further, the inhibition at 12.5 µM came out at 37% in [23], 51% with Human alphaherpesvirus 1 [24] and 14% with L1210 [25]. In the data set with Human alphaherpesvirus 1 [4], the EC50 worked out at 12.5 µM.

Consider `O=c1[nH]c(=O)n(C2O[C@H](CO)[C@@H](O)[C@@H]2O)cc1C(F)(F)F` (stereo partly drawn), for which the inhibition at 400 µM came to 66% in the data set on Vero [26] and 87% with L1210 [29]. The inhibition at 50 µM with Human alphaherpesvirus 1 [27] came out at 88%; in data set [8] it was 46%; with Vero [15] it was 0%; in the data set with L1210 [21], 33%. The EC50 in the data set on L1210 [7] is 70 µM; in the data set on Vero [17], 320 µM; in data set [20] it was 65 µM; with Human alphaherpesvirus 1 [4], 5 µM. In addition, 10 µM produced 74% inhibition in the data set on Human alphaherpesvirus 1 [9]. Besides, the inhibition at 25 µM worked out at 41% in [10] and 19% in the data set on L1210 [18]. Also, the selectivity ratio in data set [12] was found to be 64. Further, the inhibition at 100 µM with L1210 [1] is 66%; in the data set on Human alphaherpesvirus 1 [2] it was 99%; with Vero [14] it was 4%; in data set [3], 59%. Besides, the inhibition at 200 µM is 84% in the data set on L1210 [28], 71% in data set [30] and 14% in the data set on Vero [31].

Turning to `O=c1[nH]c(=O)n([C@H]2C[C@H](O)[C@@H](CO)O2)cc1C(F)(F)F` [TRIFLURIDINE], in the data set on Vero [32], the inhibition at 10 µM was found to be 100%. The same molecule displayed an inhibition at 1 µM in the data set with Vero [33] of 63%. For the same molecule, at 0.1 µM the inhibition in data set [34] was 100%.
